Experimental data as given in ChEMBL document CHEMBL1139875, “Discovery of 4-aminobutyric acid derivatives possessing anticonvulsant and antinociceptive activities: a hybrid pharmacophore approach” (2007).
Calls of active or inactive are those of the source. The calls are words filed in the database; no cut-off is given here.

Key:
Mus musculus [1] = assay: Anticonvulsant activity in Swiss Albino mouse at 300 mg/kg, ip after 0.5 hr by MES test; type: functional, organism-based; set-up: dose 300 mg/kg
Method in brief: (§1)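 Mice (Swiss, 20-25 g) given i.p. doses of 30, 100 and 300 mg/kg under ADD program protocols, three per group, examined at 0.5 and 4 h in MES, scPTZ, scSTY or scPIC seizure tests. Value is the minimum dose protecting half or more of the mice.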

Mus musculus [2] = assay: Anticonvulsant activity in Swiss Albino mouse at 300 mg/kg, ip after 4 hrs by MES test; type: functional, organism-based; set-up: dose 300 mg/kg; method in brief: as §1
Mus musculus [3] = assay: Neurotoxicity in Swiss Albino mouse at 300 mg/kg, ip after 4 hrs by rotarod test; type: functional, organism-based; set-up: dose 300 mg/kg
Method in brief: (§2)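 Swiss mice (20-25 g) are trained on an accelerating rotorod (10 rpm, 3.2 cm rod), then injected i.p. at 30, 100 or 300 mg/kg, with three per group. Neurotoxicity means failure to keep equilibrium for at least 1 min in each of three trials, checked at 0.5 and 4 h. The value reported is the minimum dose affecting half or more of the mice.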

Mus musculus [4] = assay: Anticonvulsant activity in Swiss Albino mouse at 300 mg/kg, ip after 0.5 hr by scSTY test; type: functional, organism-based; set-up: dose 300 mg/kg; method in brief: as §1
Mus musculus [5] = assay: Analgesic activity in Swiss Albino mouse assessed as number of acetic acid-induced writhing per 30 min after 100 mg/kg, ip; type: functional
Method in brief: (§3)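 Mice in groups of six dosed i.p. at 100 mg/kg, controls receiving 30% v/v PEG 400 in water. Writhing induced by i.p. 0.1 mL of 3% v/v acetic acid 1 h after drug. Writhes (abdominal stretch with at least one hind limb extended) counted over 30 min; % inhibition calculated. Mean ± SEM, Student's t test.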

Mus musculus [6] = assay: Anticonvulsant activity in Swiss Albino mouse at 300 mg/kg, ip after 4 hrs by scPIC test; type: functional, organism-based; set-up: dose 300 mg/kg; method in brief: as §1
Mus musculus [7] = assay: Anticonvulsant activity in Swiss Albino mouse at 300 mg/kg, ip after 0.5 hr by scPIC test; type: functional, organism-based; set-up: dose 300 mg/kg; method in brief: as §1
Mus musculus [8] = assay: Neurotoxicity in Swiss Albino mouse at 300 mg/kg, ip after 0.5 hr by rotarod test; type: functional, organism-based; set-up: dose 300 mg/kg; method in brief: as §2
Mus musculus [9] = assay: Anticonvulsant activity in Swiss Albino mouse at 300 mg/kg, ip after 0.5 hr by scPTZ test; type: functional, organism-based; set-up: dose 300 mg/kg; method in brief: as §1
Mus musculus [10] = assay: Anticonvulsant activity in Swiss Albino mouse at 300 mg/kg, ip after 4 hrs by scSTY test; type: functional, organism-based; set-up: dose 300 mg/kg; method in brief: as §1
Mus musculus [11] = assay: Analgesic activity in Swiss Albino mouse assessed as inhibition of acetic acid-induced writhing responses at 100 mg/kg, ip; type: functional; details: for inhibition in vivo at 100 mg/kg: route intraperitoneal; method in brief: as §3
Rattus norvegicus [12] = assay: Effect on spontaneous pain in Sprague-Dawley rat CCI model assessed as duration of paw withdrawal at 100 mg/kg, ip after 1 hr; type: functional; details: route intraperitoneal
Method in brief: (§4)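 CCI rats (n = 4) dosed 100 mg/kg i.p. (vehicle 30% v/v PEG 400 in water). After 10 min acclimatization in a cage 5 cm above ground, cumulative time the ipsilateral paw was held off the floor over 5 min recorded, excluding locomotion lifts. Mean ± SEM; ANOVA/Bonferroni versus predrug.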

Rattus norvegicus [13] = assay: Effect on spontaneous pain in Sprague-Dawley rat CCI model assessed as duration of paw withdrawal at 100 mg/kg, ip after 2 hrs; type: functional; details: route intraperitoneal
Method in brief: (§5)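 Unilateral CCI of sciatic nerve (Bennett and Xie) in Sprague-Dawley rats under i.p. pentobarbital sodium (65 mg/kg). Spontaneous pain is scored over 5 min after 10 min acclimatization, as cumulative time the ipsilateral paw is held off the floor. Paw lifts from locomotion or repositioning are excluded. Drug is given at 100 mg/kg i.p. with 30% v/v PEG 400 vehicle. Mean ± SEM, n = 4, compared with predrug by ANOVA/Bonferroni.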

Rattus norvegicus [14] = assay: Anti-dynamic allodynia effect in Sprague-Dawley rat SNL model assessed as latency to paw withdrawal 100 mg/kg, ip after 2 hrs; type: functional; details: route intraperitoneal
Method in brief: (§6)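 Left L5 spinal nerve ligation rats, tested preoperatively and 9 days postoperatively, then given 100 mg/kg i.p. (vehicle 30% v/v PEG 400 in water). After 10 min acclimatization, plantar surface of affected paw stroked mildly with a cotton-bud; paw lift response recorded. n = 4; retested 0.5-2.5 h post-dose.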

Rattus norvegicus [15] = assay: Anti-dynamic allodynia effect in Sprague-Dawley rat SNL model assessed as latency to paw withdrawal 100 mg/kg, ip after 0.5 hr; type: functional; details: route intraperitoneal; method in brief: as §6
Rattus norvegicus [16] = assay: Effect on spontaneous pain in Sprague-Dawley rat CCI model assessed as duration of paw withdrawal at 100 mg/kg, ip after 2.5 hrs; type: functional; details: route intraperitoneal; method in brief: as §5
Rattus norvegicus [17] = assay: Anti-dynamic allodynia effect in Sprague-Dawley rat SNL model assessed as latency to paw withdrawal 100 mg/kg, ip after 2.5 hrs; type: functional; details: route intraperitoneal; method in brief: as §6
Rattus norvegicus [18] = assay: Effect on spontaneous pain in Sprague-Dawley rat CCI model assessed as duration of paw withdrawal at 100 mg/kg, ip after 1.5 hrs; type: functional; details: route intraperitoneal; method in brief: as §5
Rattus norvegicus [19] = assay: Anti-dynamic allodynia effect in Sprague-Dawley rat SNL model assessed as latency to paw withdrawal 100 mg/kg, ip after 1.5 hrs; type: functional; details: route intraperitoneal; method in brief: as §6
Rattus norvegicus [20] = assay: Anti-dynamic allodynia effect in Sprague-Dawley rat SNL model assessed as latency to paw withdrawal 100 mg/kg, ip after 1 hr; type: functional; details: route intraperitoneal; method in brief: as §6
Rattus norvegicus [21] = assay: Effect on spontaneous pain in Sprague-Dawley rat CCI model assessed as duration of paw withdrawal at 100 mg/kg, ip after 0.5 hr; type: functional; details: route intraperitoneal; method in brief: as §4
Rattus norvegicus [22] = assay: Effect on spontaneous pain in Sprague-Dawley rat SNL model assessed as duration of paw withdrawal at 100 mg/kg, ip after 2.5 hrs; type: functional; details: route intraperitoneal
Method in brief: (§7)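 Rats underwent left L5 spinal nerve ligation (Kim and Chung) under i.p. pentobarbital (65 mg/kg). Spontaneous pain is recorded for 5 min after 10 min acclimatization, as cumulative duration the ipsilateral paw is lifted, excluding locomotor lifts. Dosing is 100 mg/kg i.p. in 30% v/v PEG 400/water, with testing at 0.5–2.5 h. Four rats, mean ± SEM versus predrug, one-way ANOVA with Bonferroni.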

Rattus norvegicus [23] = assay: Antihyperalgesic effects in Sprague-Dawley rat SNL model assessed as duration of paw withdrawal at 100 mg/kg, ip after 1 hr, ip; type: functional; details: route intraperitoneal
Method in brief: (§8)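 L5 SNL rats (n = 4), dosed 100 mg/kg i.p. (vehicle 30% v/v PEG 400 in water). Pin-prick to midplantar ipsilateral left hindpaw; withdrawal duration, mean of three responses; ≥2 s defined abnormal. Mean ± SEM; one-way ANOVA with Bonferroni versus predrug.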

Rattus norvegicus [24] = assay: Effect on spontaneous pain in Sprague-Dawley rat SNL model assessed as duration of paw withdrawal at 100 mg/kg, ip after 0.5 hr; type: functional; details: route intraperitoneal; method in brief: as §7
Rattus norvegicus [25] = assay: Antihyperalgesic effects in Sprague-Dawley rat SNL model assessed as duration of paw withdrawal at 100 mg/kg, ip after 0.5 hr, ip; type: functional; details: route intraperitoneal; method in brief: as §8
Rattus norvegicus [26] = assay: Antihyperalgesic effects in Sprague-Dawley rat SNL model assessed as duration of paw withdrawal at 100 mg/kg, ip after 2 hrs, ip; type: functional; details: route intraperitoneal; method in brief: as §8
Rattus norvegicus [27] = assay: Antihyperalgesic effects in Sprague-Dawley rat SNL model assessed as duration of paw withdrawal at 100 mg/kg, ip after 1.5 hrs, ip; type: functional; details: route intraperitoneal; method in brief: as §8
Rattus norvegicus [28] = assay: Antihyperalgesic effects in Sprague-Dawley rat SNL model assessed as duration of paw withdrawal at 100 mg/kg, ip after 2.5 hrs, ip; type: functional; details: route intraperitoneal; method in brief: as §8
Rattus norvegicus [29] = assay: Effect on spontaneous pain in Sprague-Dawley rat SNL model assessed as duration of paw withdrawal at 100 mg/kg, ip after 1 hr; type: functional; details: route intraperitoneal; method in brief: as §7
Rattus norvegicus [30] = assay: Effect on spontaneous pain in Sprague-Dawley rat SNL model assessed as duration of paw withdrawal at 100 mg/kg, ip after 1.5 hrs; type: functional; details: route intraperitoneal; method in brief: as §7
Rattus norvegicus [31] = assay: Effect on spontaneous pain in Sprague-Dawley rat SNL model assessed as duration of paw withdrawal at 100 mg/kg, ip after 2 hrs; type: functional; details: route intraperitoneal; method in brief: as §7
Rattus norvegicus [32] = assay: Antihyperalgesic effects in Sprague-Dawley rat CCI model assessed as duration of paw withdrawal at 100 mg/kg, ip after 1 hr; type: functional; details: route intraperitoneal
Rattus norvegicus [33] = assay: Antihyperalgesic effects in Sprague-Dawley rat CCI model assessed as duration of paw withdrawal at 100 mg/kg, ip after 2.5 hrs; type: functional; details: route intraperitoneal
Rattus norvegicus [34] = assay: Antihyperalgesic effects in Sprague-Dawley rat CCI model assessed as duration of paw withdrawal at 100 mg/kg, ip after 0.5 hr; type: functional; details: route intraperitoneal
Rattus norvegicus [35] = assay: Antihyperalgesic effects in Sprague-Dawley rat CCI model assessed as duration of paw withdrawal at 100 mg/kg, ip after 2 hrs; type: functional; details: route intraperitoneal
Rattus norvegicus [36] = assay: Antihyperalgesic effects in Sprague-Dawley rat CCI model assessed as duration of paw withdrawal at 100 mg/kg, ip after 1.5 hrs; type: functional; details: route intraperitoneal

SMILES | Activity (Mus musculus [1]) | Activity (Mus musculus [2]) | Activity (Mus musculus [3]) | Activity (Mus musculus [4]) | Activity (Mus musculus [5]; route intraperitoneal) | Activity (Mus musculus [6]) | Activity (Mus musculus [7]) | Activity (Mus musculus [8]) | Activity (Mus musculus [9]) | Activity (Mus musculus [10]) | inhibition in vivo at 100 mg/kg (Mus musculus [11]) [%] | Activity (Rattus norvegicus [14]) [s] | Activity (Rattus norvegicus [15]) [s] | Activity (Rattus norvegicus [17]) [s] | Activity (Rattus norvegicus [19]) [s] | Activity (Rattus norvegicus [20]) [s] | Activity (Rattus norvegicus [22]) [s] | Activity (Rattus norvegicus [23]) [s] | Activity (Rattus norvegicus [24]) [s] | Activity (Rattus norvegicus [25]) [s] | further results
CC(=O)Oc1ccccc1C(=O)O [ASPIRIN] | inactive | inactive | inactive | inactive | 5.7 | inactive | inactive | inactive | inactive | inactive | 97 | – | – | – | – | – | – | – | – | – | –
O=C(O)CCCNC(=O)N/N=C/c1ccc([N+](=O)[O-])cc1 | inactive | inactive | inactive | inactive | 18.7 | inactive | inactive | Active | inactive | inactive | 90 | 1.8 | 14.5 | 1.34 | 1.5 | 4.3 | – | – | – | – | Activity (Rattus norvegicus [12]): 9.2 s; Activity (Rattus norvegicus [13]): 11.3 s; Activity (Rattus norvegicus [16]): 17.2 s; Activity (Rattus norvegicus [18]): 13.6 s; Activity (Rattus norvegicus [21]): 10.2 s
CCC1(C)CC(=O)NC1=O (stereo unspecified) | inactive | inactive | inactive | inactive | – | inactive | inactive | inactive | Active | inactive | – | – | – | – | – | – | – | – | – | – | Activity (Mus musculus [5]): inactive; Activity (Mus musculus [11]): inactive
C/C(=N\NC(=O)NCCCC(=O)O)c1ccc([N+](=O)[O-])cc1 | inactive | inactive | inactive | inactive | 61 | inactive | inactive | inactive | inactive | inactive | 67 | – | – | – | – | – | – | – | – | – | –
O=C(O)CCCNC(=O)NN=C(c1ccccc1)c1ccccc1 | Active | inactive | inactive | Active | 13.3 | Active | Active | Active | inactive | Active | 93 | – | – | – | – | – | 8.8 | 19.9 | 15.1 | 18.4 | Activity (Rattus norvegicus [26]): 13.7 s; Activity (Rattus norvegicus [27]): 18.5 s; Activity (Rattus norvegicus [28]): 15 s; Activity (Rattus norvegicus [29]): 18.5 s; Activity (Rattus norvegicus [30]): 13.4 s; Activity (Rattus norvegicus [31]): 10.9 s
O=C(O)CCCNC(=O)NN=C1CCCCC1 | inactive | inactive | inactive | inactive | 32 | inactive | Active | inactive | Active | inactive | 82 | 0.2 | 5.2 | 0.24 | 1.8 | 5.6 | 10.8 | 19.7 | 21.2 | 14.7 | Activity (Rattus norvegicus [32]): 24.8 s; Activity (Rattus norvegicus [33]): 7 s; Activity (Rattus norvegicus [34]): 20.3 s; Activity (Rattus norvegicus [26]): 11.3 s; Activity (Rattus norvegicus [27]): 15.6 s; Activity (Rattus norvegicus [28]): 12.8 s; Activity (Rattus norvegicus [29]): 20.2 s; Activity (Rattus norvegicus [30]): 10.8 s; Activity (Rattus norvegicus [31]): 10.6 s; Activity (Rattus norvegicus [35]): 5.2 s; Activity (Rattus norvegicus [36]): 4.8 s
